We go through four molecules from ChEMBL document CHEMBL3112528 (ACS Med Chem Lett, 2014).

A short description of data set [1]: Oral bioavailability in rat at 1 mg/kg. Type of data set: ADME, organism-based. The following applies: in vivo. In short, it runs like this: (§1)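 Rats (n = 3) given 0.5 mg/kg intravenously and 1.0 mg/kg orally; values reported as mean ± spread over 3 animals.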
A short description of data set [2]: Oral bioavailability in dog at 1 mg/kg. Type of data set: ADME, organism-based, Canis lupus familiaris. The following applies: in vivo.
The nature of data set [3]: Clearance in rat at 0.5 mg/kg, iv and 1 mg/kg, po. Type of data set: ADME, organism-based. The following applies: in vivo. In short, it runs like this:
as §1

Data set [4] is described as follows: Volume of distribution at steady state in dog at 0.2 mg/kg, iv and 1 mg/kg, po. It is filed as ADME, organism-based, Canis lupus familiaris. The following applies: in vivo, read-out: Vdss.
Data set [5] in a line: Half life in rat at 0.5 mg/kg, iv and 1 mg/kg, po. Type of data set: ADME, organism-based. The following applies: in vivo. In short, it runs like this:
as §1

The nature of data set [6]: Volume of distribution at steady state in rat at 0.5 mg/kg, iv and 1 mg/kg, po. The following applies: in vivo, read-out: Vdss. Type of data set: ADME, organism-based. In short, it runs like this: as §1
Data set [7] is described as follows: Clearance in dog at 0.2 mg/kg, iv and 1 mg/kg, po. Type of data set: ADME, organism-based, Canis lupus familiaris. The following applies: in vivo.
Data set [8] is described as follows: Half life in dog at 0.2 mg/kg, iv and 1 mg/kg, po. The following applies: in vivo. It is filed as ADME, organism-based, Canis lupus familiaris.
A short description of data set [9]: Half life in dog at 0.2 mg/kg, iv. Type of data set: ADME, organism-based, Canis lupus familiaris. The following applies: in vivo. On the set-up: dose 0.2 mg/kg, route intravenous.
Data set [10] can be described thus: Volume of distribution at steady state in dog at 0.2 mg/kg, iv. Type of data set: ADME, organism-based, Canis lupus familiaris. On the set-up: dose 0.2 mg/kg, route intravenous. The following applies: in vivo, read-out: Vdss.
The nature of data set [11]: Clearance in dog at 0.2 mg/kg, iv. The following applies: in vivo. It is filed as ADME, organism-based, Canis lupus familiaris. On the set-up: dose 0.2 mg/kg, route intravenous.

Bounds are passed on as bounds.

As to `CCOc1cc([C@@H](Nc2ccc3c(N)nccc3c2)C(=O)NS(=O)(=O)c2ccccc2)ccc1OC(C)C`, the bioavailability is below 1% in data set [1] and 3.5% in [2].

For the molecule `CCOc1ccc(F)c([C@@H](Nc2ccc3c(N)nccc3c2)C(=O)N2CCC[C@@H]2c2cc(NC(=O)OC)ccc2S(=O)(=O)C(C)C)c1`, the clearance in data set [3] came to 26 mL/min/kg; in data set [7], 41 mL/min/kg. The Vd is 4.2 L/kg in [4] and 5.6 L/kg in [6]. For the same molecule, the values for the half-life in [5] and in [8] were 4.9 h and 2.2 h, respectively. Also, the figures for the bioavailability in data set [1] and in data set [2] were 7.9% and 45%, respectively.

On to `CCOc1cc([C@@H](Nc2ccc3c(N)nccc3c2)C(=O)NCc2ccccc2)ccc1OC(C)C`, for which the bioavailability in data set [1] came to 31%; in data set [2], 45%.

Turning to `CCS(=O)(=O)c1ccccc1[C@H]1[C@@H](C(=O)O)CCN1C(=O)[C@H](Nc1ccc2c(N)nccc2c1)c1ccc(F)c(OC)c1`, the half-life in [9] was 1.1 h. In addition, the Vd in data set [10] turned out to be 0.65 L/kg. This molecule also gave a clearance in data set [11] of 14 mL/min/kg.

In general, bioavailability refers to dose-corrected exposure relative to a reference, in per cent. Higher therefore signals much systemic uptake. In general, half-life refers to the time in which the quantity being followed falls by half. Low values mean rapid decline, high ones slow decline.
